Measured values published in ChEMBL document CHEMBL1153580, “Synthesis and pharmacological investigation of 3-(substituted 1-phenylethanone)-4-(substituted phenyl)-1, 2, 3, 4-tetrahydropyrimidine-5-carboxylates” (Eur J Med Chem, 2009).

Experiments:
Rattus norvegicus [1] = test: Antihypertensive activity in Norwegian albino rat assessed as inhibition of DOCA salt-induced diastolic blood pressure at 10 mg/kg, po after 120 mins by invasive carotid artery cannulation method; format: functional; conditions: 2 h
Summary of the method: (§1)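 Male rats (200–250 g), uninephrectomized and given DOCA s.c. (30–50 mg/kg/week) with 1% NaCl drinking water. Anesthetized with pentobarbital (35 mg/kg i.p.); left carotid artery cannulated and exteriorized. After recovery and a baseline reading, compound given orally by feeding needle. Diastolic pressure recorded via transducer at 15, 30, 60, 120 and 180 min. Mean ± S.E.M.; repeated-measures ANOVA.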

Rattus norvegicus [2] = test: Antihypertensive activity in Norwegian albino rat assessed as inhibition of DOCA salt-induced diastolic blood pressure at 10 mg/kg, po after 180 mins by invasive carotid artery cannulation method; format: functional; conditions: 3 h; summary of the method: as §1
Rattus norvegicus [3] = test: Antihypertensive activity in Norwegian albino rat assessed as inhibition of DOCA salt-induced diastolic blood pressure at 10 mg/kg, po after 240 mins by invasive carotid artery cannulation method; format: functional; conditions: 4 h
Rattus norvegicus [4] = test: Antiinflammatory activity in Norwegian albino rat assessed as inhibition of carrageenan-induced paw edema at 100 mg/kg, po after administered 60 mins prior to carrageenan-challenge measured after 1 hr; format: functional
Summary of the method: (§2)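 Compound given orally as 100 mg/kg suspension in 0.5% CMC. 60 min later, carrageenan injected sub-plantar into the left hind paw. Paw volume measured within 30 s of injection, then at 1–5 h. % inhibition = [1−(Dt/Dc)]×100, where Dt and Dc are mean relative paw-volume changes in test and control. ANOVA.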

Rattus norvegicus [5] = test: Antiinflammatory activity in Norwegian albino rat assessed as inhibition of carrageenan-induced paw edema at 100 mg/kg, po after administered 60 mins prior to carrageenan-challenge measured after 3 hrs; format: functional; summary of the method: as §2
Rattus norvegicus [6] = test: Antiinflammatory activity in Norwegian albino rat assessed as inhibition of carrageenan-induced paw edema at 100 mg/kg, po after administered 60 mins prior to carrageenan-challenge measured after 5 hrs; format: functional; summary of the method: as §2
Mus musculus = test: Analgesic activity against acetic acid-induced writhing in Swiss albino mouse assessed as protection at 20 mg/kg, po; format: functional
Summary of the method: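 Swiss albino mice (25–30 g), six per group, habituated 30 min individually in the test cage. Compound in 1% CMC given p.o. at 20 mg/kg. 1 h later, acetic acid injected i.p.; writhes (arching of back, body elongation, hind-limb extension) counted 5–15 min after injection. % inhibition = (n−n′)/n×100, where n and n′ are mean writhes in control and test.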

Rattus norvegicus [7] = test: Gastrointestinal toxicity in albino rat assessed as ulcerogenic index at 50 mg/kg, po; format: organism-based; set-up: dose 50 mg/kg, route oral; conditions: in vivo
Summary of the method: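 Albino rats (150–200 g), six per group, food but not water withheld 24 h. Compound given p.o. at 50 mg/kg; controls received 1% methyl cellulose. Rats fed 17 h, then killed; stomach opened along greater curvature and examined under 4× magnifier. Lesions scored as large (>2 mm), small (1–2 mm) or punctiform (<1 mm). Severity index = treated mean score minus control mean score.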

Rattus norvegicus [8] = test: Antihypertensive activity in Norwegian albino rat assessed as inhibition of DOCA salt-induced systolic blood pressure at 10 mg/kg, po after 420 mins by non-invasive tail-cuff method; format: functional; conditions: Artery, 7 h
Summary of the method: (§3)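 Male rats (200–250 g), uninephrectomized under pentobarbital (50 mg/kg i.p.); one week later DOCA s.c. 30–50 mg/kg/week, with 1% w/v NaCl in drinking water. Groups of six, trained in restrainer, tail warmed at 33–34 °C. Compound in 0.5% CMC, 10 mg/kg orally. Systolic pressure read by tail-cuff before dosing and from 1 h after; three readings averaged. ANOVA.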

Rattus norvegicus [9] = test: Antihypertensive activity in Norwegian albino rat assessed as inhibition of DOCA salt-induced systolic blood pressure at 10 mg/kg, po after 15 mins by non-invasive tail-cuff method; format: functional; conditions: Artery, 0.25 h
Rattus norvegicus [10] = test: Antihypertensive activity in Norwegian albino rat assessed as inhibition of DOCA salt-induced systolic blood pressure at 10 mg/kg, po after 30 mins by non-invasive tail-cuff method; format: functional; conditions: Artery, 0.5 h
Rattus norvegicus [11] = test: Antihypertensive activity in Norwegian albino rat assessed as inhibition of DOCA salt-induced systolic blood pressure at 10 mg/kg, po after 60 mins by non-invasive tail-cuff method; format: functional; conditions: Artery, 1 h; summary of the method: as §3
Rattus norvegicus [12] = test: Antihypertensive activity in Norwegian albino rat assessed as inhibition of DOCA salt-induced systolic blood pressure at 10 mg/kg, po after 120 mins by non-invasive tail-cuff method; format: functional; conditions: Artery, 2 h; summary of the method: as §3
Rattus norvegicus [13] = test: Antihypertensive activity in Norwegian albino rat assessed as inhibition of DOCA salt-induced systolic blood pressure at 10 mg/kg, po after 180 mins by non-invasive tail-cuff method; format: functional; conditions: Artery, 3 h; summary of the method: as §3
Rattus norvegicus [14] = test: Antihypertensive activity in Norwegian albino rat assessed as inhibition of DOCA salt-induced systolic blood pressure at 10 mg/kg, po after 240 mins by non-invasive tail-cuff method; format: functional; conditions: Artery, 4 h; summary of the method: as §3
Rattus norvegicus [15] = test: Antihypertensive activity in Norwegian albino rat assessed as inhibition of DOCA salt-induced systolic blood pressure at 10 mg/kg, po after 300 mins by non-invasive tail-cuff method; format: functional; conditions: Artery, 5 h; summary of the method: as §3
Rattus norvegicus [16] = test: Antihypertensive activity in Norwegian albino rat assessed as inhibition of DOCA salt-induced systolic blood pressure at 10 mg/kg, po after 360 mins by non-invasive tail-cuff method; format: functional; conditions: Artery, 6 h; summary of the method: as §3
Rattus norvegicus [17] = test: Antihypertensive activity in Norwegian albino rat assessed as inhibition of DOCA salt-induced systolic blood pressure at 10 mg/kg, po after 480 mins by non-invasive tail-cuff method; format: functional; conditions: Artery, 8 h; summary of the method: as §3
Rattus norvegicus [18] = test: Antihypertensive activity in Norwegian albino rat assessed as inhibition of DOCA salt-induced diastolic blood pressure at 10 mg/kg, po after 15 mins by invasive carotid artery cannulation method; format: functional; conditions: 0.25 h; summary of the method: as §1
Rattus norvegicus [19] = test: Antihypertensive activity in Norwegian albino rat assessed as inhibition of DOCA salt-induced diastolic blood pressure at 10 mg/kg, po after 30 mins by invasive carotid artery cannulation method; format: functional; conditions: 0.5 h; summary of the method: as §1
Rattus norvegicus [20] = test: Antihypertensive activity in Norwegian albino rat assessed as inhibition of DOCA salt-induced diastolic blood pressure at 10 mg/kg, po after 60 mins by invasive carotid artery cannulation method; format: functional; conditions: 1 h; summary of the method: as §1

| SMILES | inhibition in vivo at 10 mg/kg (Rattus norvegicus [1]) [%] | inhibition in vivo at 10 mg/kg (Rattus norvegicus [2]) [%] | inhibition in vivo at 10 mg/kg (Rattus norvegicus [3]) [%] | inhibition in vivo at 100 mg/kg (Rattus norvegicus [4]) [%] | inhibition in vivo at 100 mg/kg (Rattus norvegicus [5]) [%] | inhibition in vivo at 100 mg/kg (Rattus norvegicus [6]) [%] | Activity (Mus musculus) [%] | UI (Rattus norvegicus [7]) | inhibition in vivo at 10 mg/kg (Rattus norvegicus [8]) [%] | inhibition in vivo at 10 mg/kg (Rattus norvegicus [9]) [%] | inhibition in vivo at 10 mg/kg (Rattus norvegicus [10]) [%] | inhibition in vivo at 10 mg/kg (Rattus norvegicus [11]) [%] | inhibition in vivo at 10 mg/kg (Rattus norvegicus [12]) [%] | inhibition in vivo at 10 mg/kg (Rattus norvegicus [13]) [%] | inhibition in vivo at 10 mg/kg (Rattus norvegicus [14]) [%] | inhibition in vivo at 10 mg/kg (Rattus norvegicus [15]) [%] | inhibition in vivo at 10 mg/kg (Rattus norvegicus [16]) [%] | inhibition in vivo at 10 mg/kg (Rattus norvegicus [17]) [%] | inhibition in vivo at 10 mg/kg (Rattus norvegicus [18]) [%] | inhibition in vivo at 10 mg/kg (Rattus norvegicus [19]) [%] | further results |
| --- | --- | --- | --- | --- | --- | --- | --- | --- | --- | --- | --- | --- | --- | --- | --- | --- | --- | --- | --- | --- | --- |
| CCOC(=O)C1=C(C)NC(OC)N(CC(=O)c2ccc(OC)cc2)C1c1ccc(C)cc1 (stereo unspecified) | 30 | 37.6 | 47.9 | 38.8 | 39.8 | 42 | 43.33 | 0.56 | 44 | 1.82 | 11.1 | 14.7 | 24 | 28.1 | 36.9 | 39.6 | 42 | 46.3 | 3.12 | 11.5 | inhibition in vivo at 10 mg/kg (Rattus norvegicus [20]): 22.5% |
| CCOC(=O)C1=C(C)NC(OC)N(CC(=O)c2ccc(Cl)cc2)C1c1ccc(C)cc1 (stereo unspecified) | 30.4 | 37.8 | 47.8 | 37.1 | 38.8 | 47.3 | 53.17 | 0.76 | 44 | 1.61 | 11.1 | 13.8 | 24 | 28 | 36.8 | 39.5 | 42 | 45.7 | 2.35 | 10.5 | inhibition in vivo at 10 mg/kg (Rattus norvegicus [20]): 22.5% |
| CCOC(=O)C1=C(C)NC(OC)N(CC(=O)c2ccc(Cl)cc2)C1c1ccc(OC)cc1 (stereo unspecified) | 30.1 | 37.9 | 47.7 | 37.8 | 39.5 | 42 | 49.56 | 0.45 | 49.4 | 1.57 | 6.58 | 18.2 | 23.8 | 28 | 36 | 41.4 | 42.9 | 51.9 | 1.79 | 10.1 | inhibition in vivo at 10 mg/kg (Rattus norvegicus [20]): 23.5% |
| CCOC(=O)C1=C(C)NC(OC)N(CC(=O)c2ccccc2)C1c1ccc(OC)cc1 (stereo unspecified) | 30.9 | 37.9 | 48.2 | 38.8 | 40.5 | 52.6 | 59.76 | 0.75 | 45 | 1.57 | 6.58 | 13.7 | 20.4 | 28 | 36 | 41.4 | 42.9 | 45.9 | 2.3 | 10.6 | inhibition in vivo at 10 mg/kg (Rattus norvegicus [20]): 22.9% |
| CCOC(=O)C1=C(C)NC(OC)N(CC(=O)c2ccc(Cl)cc2)C1c1ccccc1 (stereo unspecified) | 30.1 | 37.8 | 47.8 | 36.6 | 38.4 | 42 | 41.66 | 0.45 | 45 | 0.7 | 6.49 | 13.8 | 20.5 | 28 | 36.7 | 38.2 | 41.5 | 46.5 | 2.35 | 9.99 | inhibition in vivo at 10 mg/kg (Rattus norvegicus [20]): 23% |
| CCOC(=O)C1=C(C)NC(OC)N(CC(=O)c2ccc(Cl)cc2)C1c1ccc(Cl)cc1 (stereo unspecified) | 30.6 | 38.1 | 46.3 | 39.8 | 41 | 42 | 37.33 | 0.2 | 44 | 0.27 | 6.45 | 12.7 | 19.6 | 28.2 | 35.5 | 37.4 | 39.8 | 44.2 | 1.84 | 8.92 | inhibition in vivo at 10 mg/kg (Rattus norvegicus [20]): 23.3% |
